Test results taken from ChEMBL document CHEMBL2321734, “Novel antiviral activity of l-dideoxy bicyclic nucleoside analogues versus vaccinia and measles viruses in vitro” (J Med Chem, 2013).
Activity calls are given as the source filed them. The calls are words filed in the database; no cut-off is given here.

How the values were obtained:
Human alphaherpesvirus 1 [1] = experiment: Antiviral activity against HSV 1 NCPV 17+ infected in african green monkey BSC-1 cells assessed as virus-induced cytopathogenicity incubated for 30 mins prior to inoculation measured after 3 days by phase contrast microscopy; format: functional
Summary of the method: (§1)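 Cells grown to 80% confluence in 96-well plates and pretreated 30 min with drug-containing medium. Infection was 100 pfu (HSV-1/2, adenovirus 5) or 100 sfu (measles) per well, then 3 days in DMEM without FBS or antibiotics with drug at 1–100 µM. CPE was scored by phase contrast against virus-only controls. TCID50 is the 50% CPE reduction, averaged over 3 experiments by Reed–Muench.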

Measles morbillivirus [2] = experiment: Ratio of ribavirin TCID50 to compound TCID50 for wild type Measles virus mWTFb; format: functional
[3] = Cytotoxicity against human HFFF cells assessed as cell viability by CellTitre-Glo Luminescent Cell Viability assay; format: cell-based
BSC-1 [4] = experiment: Cytotoxicity against african green monkey BSC1 cells infected with Vaccinia virus-WR luciferase reporter virus v3 assessed as visible cytotoxic effect at 10 uM incubated for 30 mins prior to inoculation measured after 2 hrs by phase contrast microscopic analysis; format: cell-based; settings: chlorocebus aethiops, bsc-1, 2 h
Vaccinia virus [5] = experiment: Antiviral activity against Vaccinia virus WR infected in african green monkey BSC1 cells after 4 days by plaque reduction assay; format: functional, organism-based; settings: Orthopoxvirus vaccinia, BSC-1, 96 h
Vaccinia virus [6] = experiment: Ratio of cidofovir IC50 to compound IC50 for Vaccinia virus WR; format: functional, Orthopoxvirus vaccinia
Measles morbillivirus [7] = experiment: Antiviral activity against Measles virus Edmonston infected in african green monkey BSC-1 cells assessed as virus-induced cytopathogenicity incubated for 30 mins prior to inoculation measured after 3 days by phase contrast microscopy; format: functional; summary of the method: as §1
Measles morbillivirus [8] = experiment: Antiviral activity against Measles virus Edmonston infected in simian B95a cells assessed as virus-induced cytopathogenicity incubated for 30 mins prior to inoculation measured after 3 days by phase contrast microscopy; format: functional; summary of the method: as §1
[9] = Selectivity index, ratio of CC50 for african green monkey BSC1 cells to IC50 for Vaccinia virus-WR; format: functional, BSC-1
BSC-1 [10] = experiment: Cytotoxicity against african green monkey BSC1 cells infected with Vaccinia virus-WR after 4 days; format: cell-based; settings: chlorocebus aethiops, bsc-1, 96 h
Human adenovirus 5 [11] = experiment: Antiviral activity against Adenovirus type 5 ATCC VR-5 infected in african green monkey BSC1 cells assessed as virus-induced cytopathogenicity incubated for 30 mins prior to inoculation measured after 3 days by phase contrast microscopy; format: functional, BSC-1; summary of the method: as §1
Vaccinia virus [12] = experiment: Antiviral activity against Vaccinia virus WR expressing luciferase reporter virus v3 infected in rabbit RK13 cells assessed as inhibition of early stages of VACV replication at 10 uM incubated for 30 mins prior to inoculation measured after 2 hrs by luciferase reporter gene assay relative to control; format: functional; settings: Orthopoxvirus vaccinia, RK-13
[13] = Cytotoxicity against african green monkey BSC1 cells assessed as ATP levels […] by CellTitre-Glo Luminescent Cell Viability assay; format: cell-based, BSC-1; settings: chlorocebus aethiops
Human alphaherpesvirus 2 [14] = experiment: Antiviral activity against HSV 2 NCPV 132349 infected in african green monkey BSC-1 cells assessed as virus-induced cytopathogenicity incubated for 30 mins prior to inoculation measured after 3 days by phase contrast microscopy; format: functional; summary of the method: as §1
Human adenovirus 5 [15] = experiment: Antiviral activity against Adenovirus type 5 ATCC VR-5 infected in human HFFF cells assessed as virus-induced cytopathogenicity incubated for 30 mins prior to inoculation measured after 3 days by phase contrast microscopy; format: functional; summary of the method: as §1
Human alphaherpesvirus 2 [16] = experiment: Antiviral activity against HSV 2 NCPV 132349 infected in human HFFF cells assessed as virus-induced cytopathogenicity incubated for 30 mins prior to inoculation measured after 3 days by phase contrast microscopy; format: functional; summary of the method: as §1
Human alphaherpesvirus 1 [17] = experiment: Antiviral activity against HSV 1 NCPV 17+ infected in human HFFF cells assessed as virus-induced cytopathogenicity incubated for 30 mins prior to inoculation measured after 3 days by phase contrast microscopy; format: functional; summary of the method: as §1
Measles morbillivirus [18] = experiment: Antiviral activity against wild type Measles virus mWTFb infected in simian B95a cells assessed as virus-induced cytopathogenicity incubated for 30 mins prior to inoculation measured after 3 days by phase contrast microscopy; format: functional, organism-based

Structure (SMILES) | Activity (BSC-1 [4]) | IC50 (Vaccinia virus [5]) [nM] | Activity (BSC-1 [10]) | inhibition at 10 µM (Vaccinia virus [12]) [%] | other results
CCCCCOCCCCCCCCCc1cc2cn([C@@H]3CC[C@H](CO)O3)c(=O)nc2o1 | Non-toxic | 190 | Non-toxic | 27.7 | TCID50 (Human alphaherpesvirus 1 [1]): >50 µM; Ratio (Measles morbillivirus [2]): 150; CC50 [3]: > 100 µM; Ratio IC50 (Vaccinia virus [6]): 60; TCID50 (Measles morbillivirus [7]): >50 µM; TCID50 (Measles morbillivirus [8]): >50 µM; Ratio CC50/IC50 [9]: >500; TCID50 (Human adenovirus 5 [11]): >50 µM; CC50 at 96 h [13]: > 100 µM; TCID50 (Human alphaherpesvirus 2 [14]): >50 µM; TCID50 (Human adenovirus 5 [15]): >50 µM; TCID50 (Human alphaherpesvirus 2 [16]): >50 µM; TCID50 (Human alphaherpesvirus 1 [17]): >50 µM
Nc1ccn(C[C@@H](CO)OCP(=O)(O)O)c(=O)n1 [CIDOFOVIR] | – | 11500 | – | 94.6 | CC50 [3]: > 100 µM; CC50 at 96 h [13]: > 100 µM; inhibition (Measles morbillivirus [18]): inactive
CCCCCCOCCCCCCCCCc1cc2cn([C@@H]3CC[C@H](CO)O3)c(=O)nc2o1 | Non-toxic | 190 | Non-toxic | 35.7 | CC50 [3]: > 100 µM; Ratio IC50 (Vaccinia virus [6]): 60; CC50 at 96 h [13]: 74.1 µM
CCCCCCCCCCCCc1cc2cn([C@@H]3CC[C@H](CO)O3)c(=O)nc2o1 | Non-toxic | – | – | 96.4 | –
CCCCOCCCCCCCCCc1cc2cn([C@@H]3CC[C@H](CO)O3)c(=O)nc2o1 | Non-toxic | 1800 | Non-toxic | 27.5 | CC50 [3]: > 100 µM; CC50 at 96 h [13]: > 100 µM
CCCCCc1ccc(-c2cc3cn([C@@H]4CC[C@H](CO)O4)c(=O)nc3o2)cc1 | Non-toxic | – | – | 73.6 | –
COC[C@H]1OC(=O)c2coc3c2[C@@]1(C)C1=C(C3=O)[C@@H]2CCC(=O)[C@@]2(C)C[C@H]1OC(C)=O [WORTMANNIN] | – | – | – | – | IC50 (Measles morbillivirus [18]): 75 µM
CCC(C)OCCCCCCCCCc1cc2cn([C@@H]3CC[C@H](CO)O3)c(=O)nc2o1 (some centres not stated) | Non-toxic | – | – | 69.9 | –
CCCCCCCCCCOCCCCc1cc2cn([C@@H]3CC[C@H](CO)O3)c(=O)nc2o1 | Non-toxic | 2200 | Non-toxic | 26.1 | –
CC(C)(C)OCCCCCCCCCc1cc2cn([C@@H]3CC[C@H](CO)O3)c(=O)nc2o1 | Non-toxic | – | – | 70.7 | –
CCCCCCCCCc1cc2cn([C@@H]3CC[C@H](CO)O3)c(=O)nc2o1 | Non-toxic | – | – | 38.1 | –
COCCCCCCCCCCCCCc1cc2cn([C@@H]3CC[C@H](CO)O3)c(=O)nc2o1 | Non-toxic | – | – | 60.5 | –
CC(C)COCCCCCCCCCc1cc2cn([C@@H]3CC[C@H](CO)O3)c(=O)nc2o1 | Non-toxic | – | – | 64.3 | –
CCCCCCc1cc2cn([C@@H]3CC[C@H](CO)O3)c(=O)nc2o1 | Non-toxic | – | – | 70.7 | –
CCCCCCCCCCc1cc2cn([C@@H]3CC[C@H](CO)O3)c(=O)nc2o1 | Non-toxic | – | – | 45.7 | –
NC(=O)c1ncn([C@@H]2O[C@H](CO)[C@@H](O)[C@H]2O)n1 [RIBAVIRIN] | – | – | – | – | IC50 (Measles morbillivirus [18]): 1160 µM
CCCOCCCCCCCCCc1cc2cn([C@@H]3CC[C@H](CO)O3)c(=O)nc2o1 | Non-toxic | 1900 | Non-toxic | 46.8 | CC50 [3]: > 100 µM; CC50 at 96 h [13]: 89.1 µM
CCCCCCCCc1cc2cn([C@@H]3CC[C@H](CO)O3)c(=O)nc2o1 | Non-toxic | – | – | 41.9 | –
CCCCc1ccc(-c2cc3cn([C@@H]4CC[C@H](CO)O4)c(=O)nc3o2)cc1 | Non-toxic | – | – | 43.7 | –
CC(C)OCCCCCCCCCc1cc2cn([C@@H]3CC[C@H](CO)O3)c(=O)nc2o1 | Non-toxic | – | – | 79.9 | –
CCOCCCCCCCCCc1cc2cn([C@@H]3CC[C@H](CO)O3)c(=O)nc2o1 | Non-toxic | 12900 | Non-toxic | 79.9 | CC50 [3]: > 100 µM; CC50 at 96 h [13]: 79.4 µM
CCCCCCCCCCCCCOCc1cc2cn([C@@H]3CC[C@H](CO)O3)c(=O)nc2o1 | Non-toxic | 3400 | Non-toxic | 43.9 | –
CCCCCCCc1cc2cn([C@@H]3CC[C@H](CO)O3)c(=O)nc2o1 | Non-toxic | – | – | 43.2 | –
CCCCCCOCCCCCCCCc1cc2cn([C@@H]3CC[C@H](CO)O3)c(=O)nc2o1 | Non-toxic | 1700 | Non-toxic | 37.2 | –
